For assay [1], the target named is Telomerase reverse transcriptase (Homo sapiens) (UniProt O14746). Briefly: Activation of telomerase activity in human neonatal primary epidermal keratinocytes assessed as fold change at 2 nM after 24 hrs by PCR-based TRAP assay relative to untreated control. The essentials:
(§1)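 HEKn cells from ATCC, grown in dermal basal cell medium with keratinocyte growth supplements. Seeded, medium refreshed next day, then treated 24 h the following day (0.1–30 nM; DMSO control). 2 × 10^5 harvested cells lysed on ice 30 min, lysate spun 16000g 20 min. Telomerase measured by TRAP PCR-ELISA, absorbance at 450 nm (reference ~690 nm). Fold activation versus DMSO-treated cells.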

Assay [2] shares this target. Put plainly: Activation of telomerase activity in human neonatal primary epidermal keratinocytes assessed as fold change at 0.1 nM after 24 hrs by PCR-based TRAP assay relative to untreated control. The procedure, abridged:
as §1

Assay [3] has the same target. Put plainly: Activation of telomerase activity in human neonatal primary epidermal keratinocytes assessed as fold change at 0.1 to 30 nM after 24 hrs by PCR-based TRAP assay relative to untreated control. The procedure, abridged: as §1
The target is the same in assay [4]. Put plainly: Activation of telomerase activity in human neonatal primary epidermal keratinocytes assessed as fold change at 0.5 nM after 24 hrs by PCR-based TRAP assay relative to untreated control. The procedure, abridged:
as §1

Structures are written as SMILES.

Sequence of Telomerase reverse transcriptase (Homo sapiens) (O14746 whole entry): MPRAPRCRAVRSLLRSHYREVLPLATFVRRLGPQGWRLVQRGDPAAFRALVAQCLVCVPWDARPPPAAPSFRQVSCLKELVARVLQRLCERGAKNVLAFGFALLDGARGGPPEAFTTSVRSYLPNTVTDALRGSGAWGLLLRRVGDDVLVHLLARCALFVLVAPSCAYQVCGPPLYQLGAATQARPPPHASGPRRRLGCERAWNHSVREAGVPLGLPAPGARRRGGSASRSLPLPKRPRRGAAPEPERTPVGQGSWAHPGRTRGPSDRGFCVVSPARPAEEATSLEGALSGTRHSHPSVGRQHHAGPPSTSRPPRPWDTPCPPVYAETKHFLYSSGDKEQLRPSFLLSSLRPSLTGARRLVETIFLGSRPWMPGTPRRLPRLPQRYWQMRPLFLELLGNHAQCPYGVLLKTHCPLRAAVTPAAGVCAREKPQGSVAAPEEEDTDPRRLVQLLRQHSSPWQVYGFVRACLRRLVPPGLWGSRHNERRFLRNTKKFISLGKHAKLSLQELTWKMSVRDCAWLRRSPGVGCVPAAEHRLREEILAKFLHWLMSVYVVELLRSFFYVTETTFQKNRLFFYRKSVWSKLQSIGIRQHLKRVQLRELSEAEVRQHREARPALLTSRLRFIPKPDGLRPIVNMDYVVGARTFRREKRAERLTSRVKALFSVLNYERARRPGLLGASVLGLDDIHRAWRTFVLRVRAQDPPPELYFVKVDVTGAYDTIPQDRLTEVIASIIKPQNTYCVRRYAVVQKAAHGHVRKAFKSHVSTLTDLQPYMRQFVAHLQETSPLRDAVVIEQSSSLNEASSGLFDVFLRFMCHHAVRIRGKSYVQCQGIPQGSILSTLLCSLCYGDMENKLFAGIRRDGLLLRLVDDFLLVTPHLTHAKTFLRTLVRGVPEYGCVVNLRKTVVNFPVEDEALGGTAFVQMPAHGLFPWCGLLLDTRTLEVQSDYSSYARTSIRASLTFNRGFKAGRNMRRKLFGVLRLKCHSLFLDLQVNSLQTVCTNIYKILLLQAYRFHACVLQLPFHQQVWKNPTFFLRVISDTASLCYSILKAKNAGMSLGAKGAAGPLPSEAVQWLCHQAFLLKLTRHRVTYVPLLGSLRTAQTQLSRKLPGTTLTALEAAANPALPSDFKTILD

For the compound `CC(C)(O)[C@@H]1CC[C@](C)([C@H]2[C@@H](O)C[C@@]3(C)[C@@H]4C[C@H](O)[C@H]5C(C)(C)[C@@H](O)CC[C@@]56C[C@@]46CC[C@]23C)O1`, the fold change (FC) is 5.2 in assay [1], 1.5 in assay [2] and 1.5 to 5.2 in assay [3].
For `CC(C)(O)[C@@H]1CC[C@](C)([C@H]2[C@@H](O)C[C@@]3(C)[C@@H]4C[C@H](O)[C@H]5C(C)(C)[C@@H](O)CC[C@@]56C[C@@]46C[C@H](O)[C@]23C)O1`, the figures for the fold change (FC) in assay [4] and in assay [3] were 5 and 1.5 to 5.2, respectively.
Turning to `CC(C)(O)[C@@H]1CC[C@](C)([C@H]2[C@@H](O)C[C@@]3(C)[C@@H]4C[C@H](O)[C@H]5C(C)(C)C(=O)CC[C@@]56C[C@@]46[C@@H](O)C[C@]23C)O1`, the fold change (FC) in assay [3] lay in the range of 1.5 to 5.2.
Consider `CC(C)(O)[C@@H]1CC[C@](C)([C@H]2[C@@H](O)C[C@@]3(C)[C@@H]4C[C@H](O)[C@H]5C(C)(C)[C@@H](O)CC[C@]5(C)C4=C[C@H](O)[C@]23C)O1`, for which the fold change (FC) in assay [2] was 3.8; in assay [3], 1.5 to 5.2.
For `CC(C)(O)[C@@H]1CC[C@](C)([C@H]2[C@@H](O)C[C@@]3(CO)[C@@H]4C[C@H](O)[C@H]5C(C)(C)C(=O)CC[C@@]56C[C@@]46CC[C@]23C)O1`, in that order: 3.5 and 1.5 to 5.2.

The record behind these values is ChEMBL document CHEMBL4414649, “Microbial Transformation of Cycloastragenol and Astragenol by Endophytic Fungi Isolated from Astragalus Species” (J Nat Prod, 2019).
